Rows were chosen to be rich in hits. Some 1.2% of all compounds tested hit in one or more screens of this group.
ARFGAP1 inh: inhibitors of rat ARFGAP1 GAP activity, primary screen, biochemical, fluorescence polarization, GDP tracer | actives 0.26% (n = 360,000) | inhibition, % at 16.5 µM | Arfgap1-stimulated ARF1 GTP hydrolysis, GDP FP detection | ADP-ribosylation factor GTPase-activating protein 1 (Rattus norvegicus), Q62848 | AID 651572, 2012;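 active means inhibition above a per-plate limit, mean inhibition of low control wells plus 3 SD, cut at about 25% in these data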;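 further: 0% = DMSO wells with enzyme and 100% = wells lacking Arfgap1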
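Material: truncated rat Arfgap1 GAP domain; Incubation: compound-enzyme preincubation 20 min, reaction 120 min, detection 60 min, 25 °C; Read-out: percent inhibition of Arfgap1-stimulated GTP hydrolysis; Technique: FP, GDP Alexa 633 tracer displaced from anti-GDP antibody, 620/688 nm; Controls: No-Arfgap1 wells (100%) versus DMSO full-reaction wells (0%); Replication: single well per compound.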
IDE cell inh: human IDE inhibitors in live cells, primary screen, fluorescence polarization, HEK cells, FAbetaB substrate. Insulin-degrading enzyme (Homo sapiens), P14735. FAbetaB cleavage. inhibition, % at 5.59 µM. AID 434962, 2010. actives 0.41% (n = 320,000);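 active means percent inhibition above the average of all tested compounds plus 3 SD, set per screening campaign, cut at about 16% in these data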;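 further: IDE supplied by intact live HEK cells; FP after avidin binding of uncleaved biotin substrate so inhibition keeps polarization high; 0% = DMSO wells and 100% = 60 µM reference IDE inhibitor Ii1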
ASAP1 inh: inhibitors of human ASAP1 ArfGAP activity, primary screen, biochemical, fluorescence polarization; Arf-GAP with SH3 domain, ANK repeat and PH domain-containing protein 1 (Homo sapiens), …; ASAP1-stimulated ARF1 GTP hydrolysis, GDP FP detection; inhibition, % at 16.5 µM; actives 0.19% (n = 360,000); in the data active means inhibition above about 25%;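 further: 0% = vehicle with enzyme and substrate and 100% = no enzyme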
PREPL inh: PREPL enzyme inhibitors, primary screen, biochemical, fluorescence polarization; Prolyl endopeptidase-like (Homo sapiens), Q4J6C6; recombinant PREPL, fluorescence polarization activity-based probe; inhibition, % at 5.96 µM; actives 0.68% (n = 320,000); AID 2751, 2010; in the data active means inhibition above about 43%;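 further: 0% = enzyme with DMSO and 100% = wells lacking enzyme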
Target sequence (Q4J6C6 whole entry, looked up): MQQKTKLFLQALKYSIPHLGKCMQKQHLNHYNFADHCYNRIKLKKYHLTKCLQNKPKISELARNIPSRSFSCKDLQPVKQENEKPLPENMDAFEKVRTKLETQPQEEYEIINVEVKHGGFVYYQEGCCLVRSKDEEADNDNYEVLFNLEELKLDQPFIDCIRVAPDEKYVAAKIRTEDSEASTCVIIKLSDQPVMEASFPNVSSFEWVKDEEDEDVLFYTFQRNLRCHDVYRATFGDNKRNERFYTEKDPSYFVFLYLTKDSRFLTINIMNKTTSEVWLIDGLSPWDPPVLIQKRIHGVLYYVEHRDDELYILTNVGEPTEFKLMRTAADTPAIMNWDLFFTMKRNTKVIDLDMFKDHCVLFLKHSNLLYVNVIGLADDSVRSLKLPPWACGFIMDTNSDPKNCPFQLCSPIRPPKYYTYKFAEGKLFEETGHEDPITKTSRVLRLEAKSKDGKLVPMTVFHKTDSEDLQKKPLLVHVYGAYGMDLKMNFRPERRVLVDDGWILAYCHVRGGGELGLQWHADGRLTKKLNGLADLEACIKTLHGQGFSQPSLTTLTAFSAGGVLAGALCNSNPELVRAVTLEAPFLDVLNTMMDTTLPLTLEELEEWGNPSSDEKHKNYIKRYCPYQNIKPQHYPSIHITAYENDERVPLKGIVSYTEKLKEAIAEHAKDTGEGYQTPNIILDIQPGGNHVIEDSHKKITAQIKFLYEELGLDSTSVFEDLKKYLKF
IDE cell activ: human IDE activators in live cells, primary screen, fluorescence polarization, HEK cells, FAbeta-B substrate; Insulin-degrading enzyme (Homo sapiens), P14735; FAbeta-B cleavage; 0% vehicle, 100% cell-free pure enzyme wells; actives 0.073% (n = 340,000); activation, % at 5.96 µM;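 active means activation above the mean of all tested compounds plus 3 SD, set per screening campaign, cut at about 17% in these data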
ARFGAP1 confirm: ARFGAP1 inhibitor hit confirmation, biochemical, fluorescence polarization, triplicate | shares compounds with ARFGAP1 inh | ARFGAP1-stimulated ARF1 GTP hydrolysis, GDP tracer FP | inhibition, % at 16.5 µM | actives 30% (n = 890) | AID 651608, 2012;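 active means average inhibition over triplicates above the hit cutoff set in the earlier primary screen, cut at about 25% in these data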;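 further: 0% = Arfgap1 plus ARF1-GTP with DMSO and 100% = wells lacking Arfgap1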
Active calls of the source: *; . = not tested or not shown.

SMILES	ARFGAP1 inh	IDE cell inh	ASAP1 inh	PREPL inh	IDE cell activ	ARFGAP1 confirm
COc1ccc(C2CC=C(C(C)=O)CN2S(=O)(=O)c2ccc(C)cc2)cc1 (configuration not stated)	-2	.	14	.	.	.
CCN1CCN(C(=O)Cn2ncc3c([nH]c4ccc(C)cc43)c2=O)CC1	25*	-1	2	7	4	29*
CCCCNC(=O)C1C(c2ccc(C(F)(F)F)cc2)=Nc2ccccc2N1C(=O)c1cccc(C(F)(F)F)c1 (configuration not stated)	1	.	0	.	.	.
COc1ccc(/C=N/NC(=O)c2cc3cc(OC)c(OC)cc3[nH]2)cc1	39*	2	3	23	-2	51*
Oc1ccccc1-c1nc(NC2CCCC2)c2ccccc2n1	11	2	4	-1	0	.
COc1ccc(/C(C)=N/NC(=O)c2sccc2-n2cccc2)cc1	29*	-2	7	-13	-3	11
O=C(NN1C(=O)/C(=C/c2cccc(O)c2)SC1=S)c1ccccc1O	3	-1	0	11	5	.
C[C@H]1c2cccc(O)c2C(O)=C2C(=O)C3(O)C(O)=C(C(N)=O)C(=O)[C@@H](N(C)C)[C@@H]3[C@@H](O)[C@@H]21 (some centres not stated)	5	0	-11	-10	3	.
Cc1cc(S(=O)(=O)Nc2cccnc2)c(C)s1	25*	-4	-8	4	7	8
CCN1CCN(c2ccc(S(=O)(=O)N3CCOCC3)cc2NC(=O)c2cccc([N+](=O)[O-])c2)CC1	0	-2	5	17	-3	.
CN(C(=O)C(C)(C)C)[C@H]1C[C@H]2c3[nH]c4ccccc4c3CCN2C(=O)[C@H]1CO	96*	.	-10	.	.	-3
CC(C)C[C@H]1CNC(=O)C(=O)N1C[C@@H]1CCCN1C[C@H](CC(C)C)N1C[C@H](Cc2ccccc2)N(CCc2ccccc2)C(=O)C1=O	-7	.	-18	.	.	.
C=CCc1ccc(O)c(-c2ccc(O)c(CC=C)c2)c1	36*	2	14	8	5	11
COc1cc(C#Cc2c(-c3cncn3C)n(C)c3ccc(-c4ccc5cc[nH]c5c4)cc23)cc(OC)c1	32*	0	21	30	-3	21
CCCOc1ccc(C(=O)Nc2ccc(S(=O)(=O)N3C[C@@H]4C[C@@H](C3)c3cccc(=O)n3C4)cc2)cc1	25*	5	-14	-2	-19	3
COc1cccc(/C=C/c2nc3c(cnn3-c3ccccc3)c(=O)[nH]2)c1	28*	1	17	3	1	5
C=CCNc1nc(NCc2cccc(OC)c2)c2sc(-c3ccccc3)cc2n1	26*	.	14	.	.	26*
CS(=O)(=O)N1CCCC(C(=O)NCc2ccc(F)cc2)C1 (configuration not stated)	27*	-1	-6	-1	-3	3
CCN1CCN(c2ccc(S(=O)(=O)N3CCOCC3)cc2NC(=O)/C=C/c2ccc(OC)cc2OC)CC1	33*	-2	21	10	-1	23
COc1ccc(CCn2c(SCC(=O)Nc3cc(C)on3)nc3ccccc3c2=O)cc1OC	7	-2	-6	3	-5	.
COCOCCn1cc(CN2CCS(=O)(=O)N(Cc3ccc(-c4cccc(CO)c4)cc3)C(CC(C)C)C2=O)nn1 (configuration not stated)	17	.	-4	.	.	.
Cc1cccn2c(=O)nc(SCC(=O)NC3CCCC3)nc12	-3	6	-11	0	-2	.
S=c1[nH]nc(Cc2cccs2)n1-c1cccc2ccccc12	4	-1	-10	2	-13	.
O=C(COC(=O)C1CCN(c2ccc(C(F)(F)F)cn2)CC1)Nc1cccc(F)c1	-1	8	-2	-4	-2	.
CO/N=C/c1cccn1-c1nccc(OC)c1C#N	31*	2	-1	-2	.	4
SMILES	ARFGAP1 inh	IDE cell inh	ASAP1 inh	PREPL inh	IDE cell activ	ARFGAP1 confirm
O=C(NCc1nc2ccccc2[nH]1)C1=C[C@H](C2CC2)C[C@H](OCc2ccc(CO)cc2)O1	2	3	10	-8	4	.
CCOC(=O)CNC(=O)CCc1nnc2ccc(N3CCC(C)CC3)nn12	4	-2	-4	3	-1	.
COc1ccc2[nH]cc(CCNC(=O)/C=C/[C@H]3O[C@@H](n4cnc5c(NC(=O)c6ccccc6)ncnc54)[C@H](O)[C@@H]3O)c2c1	3	.	-6	.	.	.
OC(c1cccc(Cl)c1)c1nc(-c2csc3ccccc23)cs1 (configuration not stated)	25*	.	6	.	.	9
CCOc1ccc(-c2[nH]ncc2-c2ccccc2)c(O)c1	25*	2	14	1	-4	6
CCN(CC)C(=O)CC(c1cc(OC)c(OC)c(OC)c1)c1c(O)cc(OC)cc1OC (configuration not stated)	-9	7	8	-3	4	.
Cc1ccc(C)c(Oc2cc(NC(=O)CCCn3nc(C)c([N+](=O)[O-])c3C)cc([N+](=O)[O-])c2)c1	26*	-3	6	6	6	1
c1ccc(CCn2cnc3ccccc32)cc1	26*	0	-7	12	-4	8
O=[N+]([O-])c1nccn1CC(O)CCN1CCOCC1 (configuration not stated)	3	.	-1	.	.	.
O=c1[nH][nH]cc1C=Nc1ccc(Cl)cc1	36*	5	-3	12	4	-6
Nc1nonc1-c1nc2ccccc2n1Cc1ccc(Cl)cc1	25*	1	8	3	8	1
NS(=O)(=O)c1ccc(CNC(=S)NC2CCCC2)cc1	29*	-8	7	-3	1	5
Cc1ccc(NS(=O)(=O)c2ccc(Br)s2)cc1S(=O)(=O)N1CCOCC1	-11	3	-24	18	6	.
COc1ccc(CNC(=O)CCS(=O)(=O)c2ccc3c(c2)NC(=O)CS3)cc1	25*	1	1	1	2	-3
O=C(Nc1ccc(Oc2cccc3ccccc23)cc1)c1ccco1	28*	-2	-7	11	6	12
O=C(N/N=C/c1c[nH]c2ccccc12)c1[nH]c2ccc(Br)cc2c1-c1ccccc1	30*	.	1	.	6	17

Screening data (PubChem)
